The text below walks through data of ChEMBL document CHEMBL1127450, “Synthesis and antiviral activity evaluation of some aminoadamantane derivatives” (1994).

Structures are written as SMILES. ≈ marks a conversion by molar mass, not a printed value. Bounds are passed on as bounds.

What all share (type): functional
Assay [1] deals with MDCK. Briefly: Tested for minimum inhibitory concentration required to reduce virus-induced cytopathicity by 50% on MDCK cell line infected with influenza A virus. Particulars: Canis lupus familiaris. Summed up:
(§1)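 HeLa (human epithelial), MDCK (Madin-Darby canine kidney) or Vero (African green monkey kidney) cells were infected with the stated virus. The value is the concentration that reduces virus-induced cytopathicity by 50%. Values are averages of at least two separate experiments.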

Assay [2] has as its system MDCK. Briefly: Tested for minimum inhibitory concentration required to cause a microscopically detectable alteration of normal cell morphology by 50% on MDCK cell line. To be noted: Canis lupus familiaris. The essentials: (§2)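 HeLa (human epithelial), MDCK (Madin-Darby canine kidney) or Vero (African green monkey kidney) cells were scored by microscopy. The value is the minimum concentration that causes a detectable alteration of normal cell morphology. Values are averages of at least two separate experiments.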

Assay [3] relates to HEF. Nature of the assay: Tested for minimum inhibitory concentration required to reduce virus-induced cytopathicity by 50% on HEF cell line infected with vaccinia virus. To be noted: Homo sapiens. The essentials: (§3)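 Human embryonic skin-muscle fibroblasts (HEF) were infected with the stated virus. The value is the concentration that reduces virus-induced cytopathicity by 50%. Values are averages of at least two separate experiments.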
For orientation: Protection from cytopathic effect is a common read-out in antiviral testing.

Assay [4] concerns CCRF-CEM. Briefly: Tested for minimum inhibitory concentration required to reduce virus-induced cytopathicity by 50% on CEM cell line infected with HIV-2 virus. To be noted: Homo sapiens.
In assay [5] the test system is HEF. Nature of the assay: Tested for minimum inhibitory concentration required to reduce virus-induced cytopathicity by 50% on HEF cell line infected with HSV-2 virus. To be noted: Homo sapiens. Summed up: as §3
The subject of assay [6] is HeLa. Briefly: Tested for minimum inhibitory concentration required to reduce virus-induced cytopathicity by 50% on HeLa cell line infected with polio 1 virus. To be noted: Homo sapiens. Summed up: as §1
The test system of assay [7] is HEF. Nature of the assay: Tested for minimum inhibitory concentration required to cause a microscopically detectable alteration of normal cell morphology by 50% on HEF cell line. To be noted: Homo sapiens. The essentials:
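Human embryonic skin-muscle fibroblasts (HEF) were used. The value is the minimum concentration that causes a microscopically detectable alteration of normal cell morphology. Values are averages of at least two separate experiments.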

In assay [8] the test system is HeLa. Nature of the assay: Tested for minimum inhibitory concentration required to cause a microscopically detectable alteration of normal cell morphology by 50% on HeLa cell line. To be noted: Homo sapiens. Summed up:
as §2

The test system of assay [9] is CCRF-CEM. Nature of the assay: Tested for minimum inhibitory concentration required to reduce virus-induced cell viability by 50% on CEM cell line. To be noted: Homo sapiens.
For assay [10], the system named is HeLa. Nature of the assay: Tested for minimum inhibitory concentration required to reduce virus-induced cytopathicity by 50% on HeLa cell line infected with RSV virus. Particulars: Homo sapiens. Summed up: as §1
Assay [11] has as its system Vero. Briefly: Tested for minimum inhibitory concentration required to reduce virus-induced cytopathicity by 50% on vero cell line infected with semliki forest virus. Particulars: Chlorocebus sabaeus. The essentials:
as §1

The subject of assay [12] is HEF. Nature of the assay: Tested for minimum inhibitory concentration required to reduce virus-induced cytopathicity by 50% on HEF cell line infected with vesicular stomatitis virus. To be noted: Homo sapiens. The essentials: as §3
Assay [13] has as its system HEF. Nature of the assay: Tested for minimum inhibitory concentration required to reduce virus-induced cytopathicity by 50% on HEF cell line infected with HSV-1 virus. To be noted: Homo sapiens. The essentials:
as §3

Assay [14] relates to Vero. Nature of the assay: Tested for minimum inhibitory concentration required to reduce virus-induced cytopathicity by 50% on vero cell line infected with sindbis virus. Particulars: Chlorocebus sabaeus. Summed up: as §1
Assay [15] relates to HEF. Nature of the assay: Tested for minimum inhibitory concentration required to reduce virus-induced cytopathicity by 50% on HEF cell line infected with thymidine kinase-deficient herpes simplex virus type 1 (TK-HSV-1). To be noted: Homo sapiens. Summed up:
as §3

Assay [16] has as its system Vero. Briefly: Tested for minimum inhibitory concentration required to cause a microscopically detectable alteration of normal cell morphology by 50% on vero cell line. To be noted: Chlorocebus sabaeus. The essentials:
as §2

The subject of assay [17] is HEF. Nature of the assay: Tested for minimum inhibitory concentration required to reduce […] by 50% on HEF cell line. Particulars: Homo sapiens. Summed up: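 Human embryonic lung fibroblasts (HEF) were used for cell proliferation. The value is the concentration that reduces cell proliferation by 50%. Values are averages of at least two separate experiments.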

In assay [18] the test system is Vero. Briefly: Tested for minimum inhibitory concentration required to reduce virus-induced cytopathicity by 50% on vero cell line infected with Reo 1 virus. To be noted: Chlorocebus sabaeus. Summed up: as §1
Assay [19] has as its system CCRF-CEM. Nature of the assay: Tested for minimum inhibitory concentration required to reduce virus-induced cytopathicity by 50% was evaluated on CEM cell line infected with HIV-1 virus. To be noted: Homo sapiens.
The subject of assay [20] is Vero. Briefly: Tested for minimum inhibitory concentration required to reduce virus-induced cytopathicity by 50% on vero cell line infected with parainfluenza 3 virus. Particulars: Chlorocebus sabaeus. The essentials:
as §1

Assay [21] relates to MDCK. Nature of the assay: Tested for minimum inhibitory concentration required to reduce virus-induced cytopathicity by 50% on MDCK cell line infected with influenza B virus. To be noted: Canis lupus familiaris. Summed up: as §1
For assay [22], the system named is Vero. Nature of the assay: Tested for minimum inhibitory concentration required to reduce virus-induced cytopathicity by 50% on vero cell line infected with coxsackie B4 virus. To be noted: Chlorocebus sabaeus. Summed up:
as §1

Regarding `C1CNC2(C1)C1CC3CC(C1)CC2C3` (centres undefined), the MIC50 against MDCK [1] is over 30 µg/mL; in the assay on MDCK [2], over 200 µg/mL; with HEF [3] it was over 200 µg/mL; in the assay with CCRF-CEM [4], over 40 µg/mL; against HEF [5] it was over 200 µg/mL; in the assay with HeLa [6], over 200 µg/mL. For the same molecule, the MIC50 with HEF [7] is at least 400 µg/mL; against HeLa [8], over 200 µg/mL; in the assay on CCRF-CEM [9] it was 100 µg/mL (≈ 523 µM); against HeLa [10], over 200 µg/mL; in the assay on Vero [11], over 200 µg/mL; with HEF [12], over 200 µg/mL. The MIC50 with HEF [13] is 200 µg/mL (≈ 1050 µM); against Vero [14], over 200 µg/mL; with HEF [15], over 200 µg/mL; in the assay on Vero [16], at least 400 µg/mL; in the assay with HEF [17] it was over 50 µg/mL; against Vero [18] it was over 200 µg/mL. Besides, the MIC50 against CCRF-CEM [19] was over 40 µg/mL; in the assay on Vero [20] it was over 200 µg/mL; with MDCK [21] it was over 200 µg/mL; against Vero [22] it was over 200 µg/mL.

For `CNCC1CC12C1CC3CC(C1)CC2C3` (centres undefined), the MIC50 with MDCK [1] is over 20 µg/mL; in the assay on MDCK [2], 20 µg/mL (≈ 97.4 µM); against HEF [3] it was over 20 µg/mL; against CCRF-CEM [4], over 8 µg/mL; against HEF [5], over 20 µg/mL; in the assay with HeLa [6] it was over 20 µg/mL. The MIC50 against HEF [7] is 40 µg/mL (≈ 195 µM); with HeLa [8], 40 µg/mL (≈ 195 µM); against CCRF-CEM [9], 4 µg/mL (≈ 19.5 µM); in the assay with HeLa [10], 30 µg/mL (≈ 146 µM); with Vero [11], over 20 µg/mL; in the assay with HEF [12] it was over 20 µg/mL. For the same molecule, the MIC50 was over 20 µg/mL against HEF [13]; over 20 µg/mL against Vero [14]; over 20 µg/mL in the assay with HEF [15]; 40 µg/mL (≈ 195 µM) with Vero [16]; 50 µg/mL (≈ 243 µM) against HEF [17]; over 20 µg/mL against Vero [18]. The MIC50 in the assay with CCRF-CEM [19] is over 8 µg/mL; against Vero [20], over 20 µg/mL; in the assay with MDCK [21] it was over 20 µg/mL; in the assay with Vero [22], over 20 µg/mL.

For `CN1CCCC12C1CC3CC(C1)CC2C3` (centres undefined), the MIC50 in the assay with MDCK [1] was 0.56 µg/mL (≈ 2.73 µM); against MDCK [2] it was over 200 µg/mL; in the assay on HEF [3], over 400 µg/mL; in the assay with CCRF-CEM [4], over 200 µg/mL; in the assay on HEF [5] it was over 400 µg/mL; in the assay with HeLa [6], over 400 µg/mL. The MIC50 is over 400 µg/mL with HEF [7]; over 400 µg/mL in the assay on HeLa [8]; over 200 µg/mL in the assay on CCRF-CEM [9]; over 200 µg/mL against HeLa [10]; over 400 µg/mL in the assay with Vero [11]; at least 400 µg/mL with HEF [12]. Also, the MIC50 against HEF [13] was at least 400 µg/mL; in the assay with Vero [14] it was over 400 µg/mL; in the assay on HEF [15] it was at least 400 µg/mL; against Vero [16], over 400 µg/mL; against HEF [17] it was over 50 µg/mL; with Vero [18] it was over 400 µg/mL. Moreover, the MIC50 against CCRF-CEM [19] is over 200 µg/mL; against Vero [20], over 400 µg/mL; with MDCK [21], over 200 µg/mL; against Vero [22], over 400 µg/mL.

As to `NC12CC3CC(CC(C3)C1)C2` [AMANTADINE], the MIC50 against MDCK [1] was 100 µg/mL (≈ 661 µM); against MDCK [2] it was over 100 µg/mL; in the assay with HeLa [8], 100 µg/mL (≈ 661 µM); in the assay with HeLa [10], over 100 µg/mL; with MDCK [21], over 200 µg/mL.

Consider `NC(=O)c1ncn([C@@H]2O[C@H](CO)[C@@H](O)[C@H]2O)n1` [RIBAVIRIN], for which the MIC50 was 1.2 µg/mL (≈ 4.91 µM) in the assay on MDCK [1]; over 200 µg/mL against MDCK [2]; 70 µg/mL (≈ 287 µM) against HEF [3]; over 400 µg/mL against HEF [5]; 70 µg/mL (≈ 287 µM) with HeLa [6]; over 400 µg/mL against HEF [7]. In addition, the MIC50 was over 200 µg/mL in the assay with HeLa [8]; 2.8 µg/mL (≈ 11.5 µM) against HeLa [10]; 20 µg/mL (≈ 81.9 µM) against Vero [11]; 20 µg/mL (≈ 81.9 µM) with HEF [12]; 200 µg/mL (≈ 819 µM) in the assay with HEF [13]; 70 µg/mL (≈ 287 µM) in the assay with Vero [14]. For the same molecule, the MIC50 in the assay with HEF [15] was at least 200 µg/mL; in the assay with Vero [16], over 400 µg/mL; in the assay on Vero [18], 20 µg/mL (≈ 81.9 µM); against Vero [20], 70 µg/mL (≈ 287 µM); with MDCK [21], 4 µg/mL (≈ 16.4 µM); against Vero [22] it was 300 µg/mL (≈ 1230 µM).
